Shown are actives, neighbours in structure and some others; about 2% of the full set was active somewhere.
T cruzi repl: T. cruzi replication inhibition; T. cruzi beta-gal in NIH3T3, luminescence, 90 h; inhibition, % (concentration not given with the values); hit rate 1.4% among 300,000;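 active means mean inhibition across valid replicates above about 55%, limit read from the data; inconclusive means mean below that limit but half or more replicates reach it; inactive means mean below it, under half of replicates reach it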;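 further: signal also drops with host cell toxicity which is not excluded here; 0% = plate median of DMSO wells and 100% = zero luminescence signal; higher percent means less beta-gal luminescence so fewer parasites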
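System – NIH/3T3 host cells with β-galactosidase reporter T. cruzi · Doses – single 50 nL compound addition per well in DMSO · Reagent – 5000 T. cruzi trypomastigotes/well · Medium – Low-serum DMEM with 2% FBS · Timing – ≥90 h infection period, 3 h prior cell attachment · Evaluation – parasite load inhibition, % · Technique – GalScreen luminescence, 60 min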
HIF activator: HIF pathway transcriptional activation | U2OS HRE-luciferase reporter, luminescence; normalized: DMSO 0%, desferrioxamine 100% | activation, % at 7.5 µM (by protocol) | hit rate 0.32% among 300,000;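 active means mean activation of at least 10% of the iron chelator positive control signal, with at least half of replicates also reaching 10%; inconclusive means mean and replicate majority disagree about reaching 10%; inactive means mean and most replicates under 10%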
ARNT TACC3 PPI: disruptors of human ARNT/TACC3 interaction. inhibition, % at 9.99 µM. AlphaScreen His-ARNT PAS-B/GST-TACC3 binding, luminescence; TACC3 fragment carries E629A point mutation. Q9Y6A5. hit rate 0.66% among 390,000. AID 623870;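 active means mean inhibition of replicates at least 50% and at least half of replicates each reaching 50%; inconclusive means half or more replicates reach 50% but mean below 50%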;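 further: 0% = complete ARNT plus TACC3 wells and 100% = ARNT alone without TACC3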
AI-2 QS mod: modulates the Vibrio harveyi AI-2 quorum sensing system; Vibrio harveyi JMH597 AI-2 luminescence/OD600 ratio, 9 h; hits give low values; strain lacks LuxN and CqsS sensors; 0 = neutral-control median; activity change, % at 7.5 µM; hit rate 0.4% among 300,000; AID 2094; in the data active means activity change below about -75%, passing the limit was not always enough; inconclusive means no clear call, values can overlap the other calls;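 further: luminescence divided by OD600 gain over 9 h not by final OD600 alone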
* marks the source's active call; other numbers are inactive results; ? = inconclusive; / = not tested or not shown.

SMILES	T cruzi repl	HIF activator	ARNT TACC3 PPI	AI-2 QS mod
CCOc1cc2c(C#N)c(N3CCCC3)nc(N)c2c(N)n1	-3	-1	1	1
Cc1cccc(NCc2ccc(O)c3ncccc23)c1	-10	1	-4	-1
O=C(N[C@@H]1CC[C@@H](CC(=O)N2CCC(Cc3ccccc3)CC2)O[C@H]1CO)c1cnccn1	/	/	5	/
O=C(CCn1ccnc1)Nc1ccc2ccccc2c1	75*	-1	2	12
O=[N+]([O-])c1ccc(OCCCCN2CCCCC2)cc1	26	189*	2	-8
COc1ccc(OCC(=O)NNC(=O)c2ccccn2)cc1	-10	-1	67*	-15
CC1(C)CC2CC(C)(CN2C(=O)COC(=O)c2ccc(O)cc2O)C1 (stereo not given)	/	/	2	/
Clc1ccc(-c2c[n+](Cc3ccc(Cl)cc3Cl)c3n2CCCCC3)cc1	15	0	-1	28
Fc1ccc(COc2cccc(CNCc3ccncc3)c2)cc1	60*	-1	-17	13
COc1cc(/C=C(/C#N)c2ccccc2)ccc1Oc1ccc([N+](=O)[O-])cn1	48	-1	31	-8
N#Cc1cc(-c2ccc(Cl)cc2)cnc1Sc1ccccc1	56*	0	-15	-1
CCc1ccccc1NC(=O)c1ccc([N+](=O)[O-])s1	60*	-1	-1	?
COc1cc2oc3ccc(C#Cc4ccc(N)cc4)cc3c(=O)c2cc1OC	13	1	/	20
COc1ccc(CN2C[C@@H](C)[C@H](OC)CN(C)C(=O)c3cc(NC(=O)C4CC4)ccc3OC[C@H]2C)cc1	/	/	-2	/
Clc1ccc(OCCn2ccnc2)c(Cl)c1	2	0	0	8
O=C(Nc1ccc(N2CCCCC2)cc1)c1cc([N+](=O)[O-])cc([N+](=O)[O-])c1	60*	0	/	8
CC(=NNc1nc2ccccc2o1)c1ncccn1	/	/	62*	/
CNC[C@H]1Oc2ccc(NS(C)(=O)=O)cc2C(=O)N([C@H](C)CO)C[C@@H]1C	/	/	4	/
C=CCn1c(NC(=O)c2ccc(C)cc2)nc2ccccc21	61*	5	-3	-7
Cc1[nH]c(=O)[nH]c(=O)c1/C=N/NC(=O)[C@@H](N)CC(C)C	-2	2	65*	-9
COc1ccc(C(=O)NCCc2c[nH]c3ccccc23)cc1	-14	4	-1	10
CC(=O)c1ccc(NC(=O)C2CCN(S(=O)(=O)c3ccc4c(c3)N(C(C)=O)CCO4)CC2)cc1	4	1	0	18
O=C(NCC(c1cccs1)N1CCOCC1)c1cc([N+](=O)[O-])cc([N+](=O)[O-])c1 (stereo not given)	73*	0	-2	33
Cc1ccc(C(=O)C[n+]2cccc3cc(C)ccc32)cc1	58*	0	0	13
c1ccc2sc(N3CCOCC3)nc2c1	-11	2	1	13
SMILES	T cruzi repl	HIF activator	ARNT TACC3 PPI	AI-2 QS mod
Cc1noc(C)c1S(=O)(=O)N(C)C[C@H]1Oc2ccc(NC(=O)NC3CCCCC3)cc2CC(=O)N([C@@H](C)CO)C[C@@H]1C	/	/	21	/
CCc1ccc(C(=O)COC(=O)c2n[nH]c3ccccc23)cc1	-2	1	3	-78*
c1cncc(-c2nnc(SCc3nc4ccccc4[nH]3)o2)c1	-6	-1	-1	15
O=C(NCC1CC1)[C@H]1[C@H](CO)[C@H]2Cn3c(ccc(-c4cccnc4)c3=O)[C@@H]1N2C(=O)C1CCC1	/	/	-5	/
COc1ccc(NC(=O)CCC(=O)Nc2cc(OC)c(NC(=O)c3cccs3)cc2OC)cc1	-9	-1	1	/
CCC(=O)N(C)C[C@@H]1Oc2cc(/C=C/c3ccccc3)ccc2S(=O)(=O)N([C@H](C)CO)C[C@@H]1C	/	/	0	/
Cc1ccccc1NC(=S)N(CCc1c(C)[nH]c2ccc(F)cc12)Cc1cccnc1	51	0	-1	34
O=C(CO/N=C/c1ccc(Cl)cc1Cl)NNC(=O)c1ccc(Cl)cc1Cl	-20	3	-9	-88*
Nc1cc(C(=O)O)c(N)c2c1C(=O)c1ccccc1C2=O	-6	-1	55*	52
C[C@@H](NC(=O)[C@H]1N[C@H]2c3ccc(C4=CCCC4)c(=O)n3C[C@H]2[C@@H]1CO)c1ccccc1	/	/	1	/
COCC(=O)Nc1ccc2c(c1)[C@H]1C[C@@H](CC(=O)NCc3cccnc3)O[C@@H](CO)[C@H]1O2	/	/	2	/
C[C@H]1CN([C@@H](C)CO)C(=O)c2cc(NC(=O)C3CCCCC3)ccc2O[C@@H]1CN(C)S(=O)(=O)c1ccc(F)cc1	/	/	2	/
CNC(=O)C[C@@H]1CC[C@@H]2[C@H](COC[C@H](O)CN2C(=O)Nc2cccc(OC)c2)O1	/	/	5	/
COc1ccc(C(=O)/C=C/C(=O)N(CC(=O)NC2CCCCC2)Cc2ccc(F)cc2)c(O)c1	59*	-8	8	4
COc1cc(OC)c(OC)cc1/C=N/NC(=O)C[n+]1ccccc1	-6	0	1	19
COc1ccc(-c2nc(NC(=O)c3cc(C(C)(C)C)nn3C)sc2C)cc1	57*	-1	3	11
CCOC(=O)c1c(OCC)[nH]c2c1cc(O)c1ccccc12	-17	0	33*	27
Cc1nn2c(SCC(=O)c3cccs3)cc(C(C)(C)C)nc2c1-c1ccccc1	59*	0	15	23
CCN(CC)c1ccc(/C=N/Nc2nc3ccccc3[nH]2)c(O)c1	59*	83*	11	42
CN(C)C(=O)C[C@H]1CC[C@H]2[C@@H](COc3ccc(NC(=O)C4CCOCC4)cc3C(=O)N2C)O1	/	/	11	/
O=C(C[C@H]1CC[C@H]2[C@@H](COC[C@H](O)CN2Cc2ccccc2F)O1)NCc1ccccc1F	/	/	-19	/
Cc1ccc(NC(=O)c2c(C(F)(F)F)nn(C)c2SCc2cccc(C(F)(F)F)c2)cc1C	59*	1	-7	-1
CNC[C@@H]1OCCCC[C@@H](C)Oc2ccc(NS(=O)(=O)c3ccc(C)cc3)cc2C(=O)N([C@H](C)CO)C[C@@H]1C	/	/	-1	/
Cc1ccc(CN=c2c([N+](=O)[O-])nn(-c3ccc(Cl)cc3)n2O)cc1	20	1	8	24
N/C(=N\OC(=O)c1cccc(Br)c1)c1ccccn1	-11	-4	-10	4
CC1(C)N=C(N)N=C(N)N1c1ccc(Oc2ccc(Cl)cc2)c(Cl)c1	55*	-1	1	20
Cc1cc(Br)ccc1NC(=O)CN1C(=O)C2C3CC(c4ccccc4)C(C3)C2C1=O (stereo not given)	56*	-1	1	-13
